The source of these data is paper PMC10759174 (RSC Advances, 2024).

Assay [1] deals with T1, ovine COX-1 (Ovis aries, UniProt P05979).
T1 sequence (P05979 25-600): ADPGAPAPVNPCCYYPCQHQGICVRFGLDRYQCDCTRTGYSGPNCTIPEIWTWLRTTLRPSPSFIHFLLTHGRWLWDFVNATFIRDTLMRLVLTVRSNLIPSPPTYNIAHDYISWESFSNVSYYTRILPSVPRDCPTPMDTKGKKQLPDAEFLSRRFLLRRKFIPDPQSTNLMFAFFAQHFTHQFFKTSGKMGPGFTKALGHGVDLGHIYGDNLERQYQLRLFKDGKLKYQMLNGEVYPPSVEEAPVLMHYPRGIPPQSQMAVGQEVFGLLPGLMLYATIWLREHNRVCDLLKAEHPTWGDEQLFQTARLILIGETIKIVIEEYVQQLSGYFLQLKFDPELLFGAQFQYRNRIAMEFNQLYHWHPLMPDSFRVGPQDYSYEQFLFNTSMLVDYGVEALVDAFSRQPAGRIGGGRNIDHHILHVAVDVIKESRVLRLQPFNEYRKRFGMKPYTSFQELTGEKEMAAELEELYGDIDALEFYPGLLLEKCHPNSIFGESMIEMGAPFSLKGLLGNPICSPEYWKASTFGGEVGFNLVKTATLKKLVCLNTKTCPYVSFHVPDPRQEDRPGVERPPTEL
Briefly: COX-1 inhibitor screening assay kit. Format: biochemical.

The target of assay [2] is T2, human recombinant COX-2 (Homo sapiens, UniProt P35354).
T2 sequence (P35354 18-604): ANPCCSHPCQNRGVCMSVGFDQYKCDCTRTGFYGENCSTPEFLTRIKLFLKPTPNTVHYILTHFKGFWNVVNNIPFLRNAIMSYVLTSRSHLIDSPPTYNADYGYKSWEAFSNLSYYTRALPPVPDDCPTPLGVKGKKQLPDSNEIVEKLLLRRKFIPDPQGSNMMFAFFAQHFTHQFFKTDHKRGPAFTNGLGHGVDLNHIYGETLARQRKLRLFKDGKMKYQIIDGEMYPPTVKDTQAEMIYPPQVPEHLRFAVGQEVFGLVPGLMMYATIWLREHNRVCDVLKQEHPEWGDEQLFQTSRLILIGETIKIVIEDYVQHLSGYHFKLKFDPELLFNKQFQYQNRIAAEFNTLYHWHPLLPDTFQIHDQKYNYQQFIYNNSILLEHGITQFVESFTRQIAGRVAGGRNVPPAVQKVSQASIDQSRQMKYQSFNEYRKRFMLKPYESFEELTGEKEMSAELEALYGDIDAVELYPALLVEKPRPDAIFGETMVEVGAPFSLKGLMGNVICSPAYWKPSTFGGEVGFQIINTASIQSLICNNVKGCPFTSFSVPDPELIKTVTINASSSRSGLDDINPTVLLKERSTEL
Briefly: COX-2 inhibitor screening assay kit. Conditions: for IC50 COX-1/COX-2 (in vitro COX-2 selectivity index): IC50 of COX-1/COX-2. Type of assay: biochemical.

Assay [3] in a line: DPPH free radical scavenging assay. Conditions: at a concentration of 1000 μg mL^−1. The procedure, abridged:
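DPPH 0.1 mM in ethanol, 1 mL, added to 3 mL of test compound solution in ethanol at 1000 μg mL−1. The mixture was shaken vigorously, left 30 min at room temperature, and absorbance read at 517 nm. Ascorbic acid served as reference, run in triplicate. % scavenging = (A0 − A1)/A0 × 100, where A0 is control-reaction absorbance and A1 is absorbance with sample.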
In general terms: Loss of DPPH colour is used to gauge radical scavenging.

The molecule `O=C1NC2(CCCCC2)c2[nH]c(=S)nc(-c3ccccc3)c21` [Compound 14, 4′-Phenyl-2′-thioxo-1′,2′-dihydrospiro[cyclohexane-1,7′-pyrrolo[3,4-d]pyrimidin]-5′(6′H)-one] came in with a concentration for half-maximal inhibition (IC50) in assay [1] of 6 µM. In assay [2], the IC50 came out at 80 nM and the “IC50 COX-1/COX-2 (in vitro COX-2 selectivity index)” value amounted to 75.00 µM. Further, the DPPH scavenging% in assay [3] turned out to be 66.5%.
As for `O=C1CCC(=O)C2(CCCCC2)N1` [Compound 6, 1-Azaspiro[5.5]undecane-2,5-dione], the IC50 in assay [1] turned out to be 11.5 µM. For the same molecule, in assay [2], the 50% inhibitory concentration (IC50) was found to be 89 nM and the “IC50 COX-1/COX-2 (in vitro COX-2 selectivity index)” value is 129.21 µM. In assay [3], this molecule displayed a DPPH scavenging% of 74.4%.
As to `Cc1cc(-c2ccccc2)c2c(n1)C1(CCCCC1)NC2=O` [Compound 17, 2′-Methyl-4′-phenylspiro[cyclohexane-1,7′-pyrrolo[3,4-b]pyridin]-5′(6′H)-one], the half-inhibitory concentration (IC50) in assay [1] was determined as 8 µM; in assay [2], 99 nM. Moreover, in assay [2], the “IC50 COX-1/COX-2 (in vitro COX-2 selectivity index)” value was 80.81 µM.
The molecule `O=C1NC2(CCCCC2)c2nc3c(c(-c4ccccc4)c21)CCCC3` [Compound 11, 9′-Phenyl-5′,6′,7′,8′-tetrahydrospiro[cyclohexane-1,3′-pyrrolo[3,4-b]quinolin]-1′(2′H)-one] had a half-inhibitory concentration (IC50) in assay [1] of 10.5 µM. In addition, in assay [2], the IC50 is 60 nM and the “IC50 COX-1/COX-2 (in vitro COX-2 selectivity index)” value amounted to 175.00 µM. The molecule also registered a DPPH scavenging% in assay [3] (listed as Comp. 11) of 86.1%.
As to `NC1=NC(=S)NC12CCCCC2` [Compound 4, 4-Amino-1,3-diazaspiro[4.5]dec-3-ene-2-thione], the IC50 in assay [1] is 7.5 µM; in assay [2], 135 nM. Also, the “IC50 COX-1/COX-2 (in vitro COX-2 selectivity index)” value in assay [2] came out at 55.56 µM. The DPPH scavenging% in assay [3] (listed as Comp. 4) is recorded as 61.1%.
In turn, `O=C1O[C@H]([C@@H](O)CO)C(O)=C1O` [Ascorbic acid, ascorbic acid, reference compound] had a DPPH scavenging% in assay [3] of 97%.

One may read the IC50 as the concentration that gives 50% inhibition.
